Compound activity: PubChem BioAssay, several laboratories
An excerpt weighted towards active compounds, which were near 1.7% of everything screened.
DNMT1 inh = human DNMT1 methyltransferase inhibitors, primary screen, biochemical, molecular beacon, fluorescence, HinP1I cleavage, uHTS; actives 0.83% (n = 360,000); DNA (cytosine-5)-methyltransferase 1 (Homo sapiens), P26358; inhibition (reported as % activation of signal), % at 10 µM; AID 588458, 2011; in the data active = inhibition above about 50%
Scp1 inh = Scp-1 phosphatase inhibitors, primary screen, biochemical, colorimetric, uHTS. Carboxy-terminal domain RNA polymerase II polypeptide A small phosphatase 1 (Homo …. Recombinant Scp1, phosphopeptide, malachite green phosphate absorbance. inhibition, % at 20 µM. actives 0.88% (n = 340,000). AID 493091, 2011;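 active = inhibition above about 50% at 20 µM, limit read from the data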;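 also: plate controls were DMSO wells with enzyme for no effect and wells lacking enzyme for full effect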
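System: SCP-1 catalytic domain; Reagent: Phospho 17-mer peptide substrate; Doses: one concentration, 20 µM, with 1.0% DMSO; Incubation: 45 min room-temperature reaction, 5 min colour, 30 min stabiliser; Signal: Phosphate-binding colour reagent, absorbance read at 630 nm.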
STEP block = STEP phosphatase inhibitors, primary screen, biochemical, fluorescence intensity, uHTS; AID 588621, 2011; actives 0.25% (n = 360,000); Tyrosine-protein phosphatase non-receptor type 5 (Homo sapiens), P54829; inhibition, % at 20 µM; recombinant STEP, OMFP fluorogenic substrate;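 active = inhibition at 20 µM, scaled per plate between control wells, above about 37%, limit read from the data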;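 also: 0% = DMSO with enzyme and substrate and 100% = substrate only without enzyme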
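Material: STEP (striatal-enriched tyrosine phosphatase) enzyme, cell-free; Compound dosing: 20 µM single dose in 1% DMSO; Technique: fluorescence read at 480 nm ex / 540 nm em; Times: reaction 20 min, ambient temperature; Medium: 50 mM Bis-Tris pH 6.0 with 2.5 mM DTT and 0.005% Tween 20; Also added: OMFP at 25 µM.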
SUMO1-SIM PPI = modulators of SUMO1 protein-protein interactions, primary screen, biochemical, uHTS; SUMO1 binding to a labelled peptide, TR-FRET, 1 h; actives 0.33% (n = 360,000); inhibition, % at 20 µM; AID 602429, 2012; in the data active = inhibition above about 37%
LMPTP inh = LMPTP phosphatase inhibitors, primary screen, biochemical, fluorescence intensity, uHTS. Low molecular weight phosphotyrosine protein phosphatase (Homo sapiens), P24666. recombinant LMPTP-A, OMFP fluorogenic substrate. inhibition, % at 20 µM. actives 0.22% (n = 360,000). AID 651560, 2012;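 active = compounds that cut the enzyme signal by at least half of the control window in the single-dose screen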;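 also: plate controls were DMSO wells with enzyme plus substrate for no effect and substrate without enzyme for full effect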
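Test system – LMPTP-A phosphatase enzyme · Quantity – 0.625 nM LMPTP-A final · Reagent – OMFP substrate, 400 µM final · Dosing – one test concentration per compound, 20 µM, with 3% DMSO overall · Timing – 50 min enzyme reaction at room temperature, protected from light · Detection – fluorescence intensity · Controls – substrate-only low control, DMSO enzyme-plus-substrate high control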
Casp6 inh = human caspase-6 inhibitors, primary screen, biochemical, VEID-R110 fluorescence, single point, set 2 | inhibition, % at 12.5 µM | AID 686996, 2013 | P55212 | actives 0.53% (n = 350,000) | purified caspase-6, Z-VEID-R110 cleavage fluorescence;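 active = mean inhibition across replicates at least about 35%, with every replicate also reaching that limit, limit read from the data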;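 also: 0% = median of neutral control wells and 100% = no fluorescence left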
Active calls of the source: *; / = no result shown; ! = a repeat was not active.

SMILES	DNMT1 inh	Scp1 inh	STEP block	SUMO1-SIM PPI	LMPTP inh	Casp6 inh
O=C1C(=Cc2cn(-c3ccccc3)nc2-c2ccc(OCc3ccccc3)cc2)SC(=S)N1CCS(=O)(=O)O	-58.6	/	10.1	90.5*	87.5*	75.4*
O=C1NC(=S)S/C1=C/c1ccc(OC(=O)c2ccco2)cc1	2.9	-7.1	-2.2	0.1	-6.6	13.5
CCOc1cc(CNc2ccc(O)cc2)ccc1OCc1ccc(Cl)cc1Cl	79.9*	-1.9	16.0	51.8*	22.4	/
CCc1ccc(NC(=O)CCc2nc3sc4c(c3c(=O)[nH]2)CCCC4)cc1	20.9	7.0	0.8	-1.6	2.3	-3.6
CN(CC(=O)Nc1ccccc1Br)C(=O)c1ccccc1OCc1ccccc1Cl	-0.6	-11.1	-1.8	2.1	0.9	1.1
Cc1ccccc1C(=O)N1CCC(C(N)=O)CC1	1.6	-5.9	1.7	55.2*	-1.6	/
Oc1ccc(/C=N/N=C/c2ccc(O)c(O)c2)cc1O	17.4	-12.1	1.0	-13.3	-0.1	67.7*
COCCN1C(=O)/C(=C2/C(=O)N(CC(=O)Nc3ccccc3Cl)c3ccccc32)SC1=S	-2.4	-5.5	7.8	-7.2	5.5	0.5
CC(=O)C1=C(O)C(=O)N(c2nccs2)C1c1ccc(Br)cc1 (stereo unspecified)	-1.1	-7.0	-3.4	-9.9	-0.7	/
CCN1/C(=C/c2ccc3ccccc3[n+]2CC)C=Cc2ccccc21	40.0	104.2*	23.7	19.5	46.4	/
CCOc1ccc(Nc2nc(Cc3nnc(SCC(=O)NC4CCCCC4)n3C)cs2)cc1	-1.8	-4.6	0.5	1.7	-1.2	/
COc1ccc(CNC[C@@H](CCCCN(C)Cc2ccc(OC)cc2)N2C[C@H](c3ccccc3)N(CCc3ccc(Cl)c(Cl)c3)C(=O)C2=O)cc1	-7.0	27.3	10.7	-119.0	56.7*	/
CCc1ccc(CNc2ccc(O)cc2)cc1	75.5*	-3.3	15.0	74.2*	21.0	/
COc1ccc(C(=O)Nc2nc3cc4c(cc3s2)OCCO4)c(OC)c1	-11.6	1.9	-0.2	47.3*	4.3	1.4
Cc1ccccc1-n1ncc2c1CC(C)(C)CC2NC(=O)CN1CCCC1=O (stereo unspecified)	-0.1	1.0	-3.0	1.6	-1.5	1.0
O=C(C[C@H]1CC[C@H](NC(=O)C2CCOCC2)[C@H](CO)O1)Nc1ccc(-c2ccccc2)cc1	/	/	/	/	/	0.1
COc1cc([N+](=O)[O-])cc(/C=C2/SC(=S)N(Cc3ccccc3)C2=O)c1O	-14.0	3.6	8.4	64.5*	5.0	/
CCN(CC)c1ccc(NC(=O)CN2C(=O)CSc3ncccc32)c(C)c1	0.2	-6.1	-1.1	-3.8	-0.6	-2.3
O=C(Nc1nc(-c2ccc3c(c2)OCO3)cs1)C1COc2ccccc2O1 (stereo unspecified)	-9.6	-9.2	1.4	0.8	2.7	-0.9
CC(C)(O)c1cn([C@@H]2C[C@@H]3O[C@@H](CO)CC[C@@H]3O[C@@H]2CCc2ccc(-c3ccncc3)cc2)nn1	/	/	/	/	/	52.3*
CN(C)c1ccc2c(c1)[C@@H]1C[C@@H](CC(=O)N3CCOCC3)O[C@@H](CO)[C@@H]1O2	/	/	/	/	/	54.7*
O=Nc1c(O)c2ccccc2c2ccccc12	57.6*	-8.1	2.6	-37.5	4.0	-0.5
COc1ccc(C2c3ccc(O)cc3Oc3ncn(Cc4ccco4)c(=N)c32)cc1OC (stereo unspecified)	-10.2	-2.5	1.7	-1.4	5.1	0.2
CCOC(=O)C1=CN2CCC[C@H]2CC1=O	4.3	-5.9	0.5	-2.9	-0.9	-2.6
COc1ncnc2c1ncn2CCCN1CCN(c2ncccn2)CC1	9.0	/	-0.3	1.5	-1.9	-2.1
SMILES	DNMT1 inh	Scp1 inh	STEP block	SUMO1-SIM PPI	LMPTP inh	Casp6 inh
CCN1C(=O)/C(=C/C=C2/Sc3ccc4ccccc4c3N2CCO)SC1=S	12.0	-15.7	-0.1	40.9*	-1.4	3.4
O=[N+]([O-])c1cc([N+](=O)[O-])c2cccnc2c1Oc1ccccc1O	-2.0	-4.9	7.4	-14.3	19.6	45.4*
O=C(Nc1ccc2c(c1)[C@H]1C[C@H](CC(=O)N3CCCCC3)O[C@@H](CO)[C@H]1O2)Nc1ccccc1F	/	/	/	/	/	36.1*
COc1ccc(S(=O)(=O)NC(C(=O)NCCc2ccccn2)C(C)C)cc1 (stereo unspecified)	-1.4	-2.9	2.5	0.4	-3.2	0.0
O=[N+]([O-])c1ccccc1N/N=C/c1cccc(O)c1O	43.3	-1.8	9.3	44.6*	3.2	-0.2
CC1C(=O)N(Cc2cn(Cc3ccco3)nn2)CCS(=O)(=O)N1Cc1ccc(-c2cccnc2)cc1 (stereo unspecified)	-0.5	/	-0.3	17.9	53.7*	30.9
C#CC(C)(C)NC(=O)c1ccc(-c2ccccc2F)cc1	1.5	-0.4	1.4	0.6	-1.0	43.5*
CN(C)c1ccc(-c2cc(O)c3ncccc3c2)cc1	5.0	-5.9	3.0	-5.4	0.6	/
COc1ccccc1NC(=O)c1cc(S(=O)(=O)N2CCc3ccccc32)ccc1F	-1.3	-9.1	-1.2	3.9	2.4	1.1
c1ccc(CNc2c3ccccc3nc3ccccc23)cc1	67.2*	-11.0	2.5	-22.5	60.8*	-2.7
C[C@H](CO)N1C[C@H](C)[C@H](CN(C)C(=O)NC2CCCCC2)Oc2c(NS(C)(=O)=O)cccc2C1=O	/	/	/	/	/	-0.4
C=CCN(CC=C)Cc1c(O)ccc2c1oc(=O)c1ccccc12	54.8*	55.7*	1.7	16.1	5.0	/
CCOc1ccc(N2CC(C(=O)NCCCc3ccccc3)CC2=O)cc1 (stereo unspecified)	-2.5	-0.2	2.3	-0.6	-0.5	1.4
CCc1ccc2c(CN3CCOCC3)cc(=O)oc2c1	0.2	-3.8	-1.3	1.2	-1.4	-0.1
CN(Cc1ccc(Cl)c(Cl)c1)C(=O)c1[nH]c(C(F)(F)F)nc1-c1ccccc1	0.4	/	-2.8	6.7	-1.0	-1.0
Oc1cc(-c2ccncc2)cc2cccnc12	-0.1	-5.8	-0.1	-24.8	6.8	/
COc1ccc(-c2cc(C(=O)Nc3cc(Br)ccc3O)no2)cc1	56.9*	-15.4	28.6	-1.1	68.9*	-1.3
